The record followed here is ChEMBL document CHEMBL1148140, “Isolation of streptonigrin and its novel derivative from Micromonospora as inducing agents of p53-dependent cell apoptosis” (J Nat Prod, 2002).

The source made the active and inactive calls. No cut-off for these calls is given here.

Test [1] concerns SH-SY5Y. The experiment in a line: Cytotoxicity against human wild type SH-SY5Y cells upto 100 uM. Type of test: functional, cell-based. Put shortly: (§1)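 Viability by MTS tetrazolium reduction. Neuroblastoma SH-SY5Y and SH-SY5Y-5.6 lines (HA-tagged 91-aa mini p53) were seeded the day before at 10⁵ cells/mL in RPMI with hygromycin 0.1 mg/mL. Exposure was 24 h; MTS was added at hour 20 (final 0.04 mg/well) for 4 h at 37 °C. Dose-response was run on reproducible hits.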

Test [2] deals with SH-SY5Y. Kind of test: Cytotoxicity against human SH-SY5Y cells overexpressing dominant negative mutant of p53 upto 100 uM. The format is functional, cell-based. The gist of the method: as §1
For test [3], the system named is SH-SY5Y. The experiment in a line: Cytotoxicity against human wild type SH-SY5Y cells. Type of test: functional, cell-based. The gist of the method: as §1
Test [4] relates to SH-SY5Y. Kind of test: Cytotoxicity against human SH-SY5Y cells overexpressing dominant negative mutant of p53. The format is functional, cell-based. Put shortly: as §1
Test [5] relates to SH-SY5Y. Kind of test: Selectivity ratio of IC50 for human SH-SY5Y cells overexpressing dominant negative mutant of p53 to IC50 for human wild type SH-SY5Y cells. Type of test: functional.
The test system of test [6] is SH-SY5Y. Kind of test: Induction of apoptosis in human SH-SY5Y cells assessed as nuclear accumulation of p53. The format is functional, cell-based.
Test [7] relates to SH-SY5Y. The experiment in a line: Induction of apoptosis in human SH-SY5Y cells assessed as DNA ladder activity. Type of test: functional, cell-based.

On to `CC(C)/C=c1\c(=O)[nH]/c(=C\c2ccccc2)c(=O)n1C`, for which the outcome in test [1] and in test [2] was inactive.

In general, IC50 refers to the midpoint of a concentration-inhibition curve. Take `COC1=C(NC(C)C(C)=O)C(=O)c2nc(-c3nc(C(=O)O)c(C)c(-c4ccc(OC)c(OC)c4O)c3N)ccc2C1=O` (stereo not drawn): the figures for the IC50 in test [3] and in test [4] were 900 nM and 75 µM, respectively.

In the case of `COC1=C(N)C(=O)c2nc(-c3nc(C(=O)O)c(C)c(-c4ccc(OC)c(OC)c4O)c3N)ccc2C1=O` [STREPTONIGRIN], the figures for the IC50 in test [3] and in test [4] were 50 nM and 4.6 µM, respectively. Also, the “Ratio IC50” value in test [5] is on record as 92. The outcome in test [6] and in test [7] was Active.

In the case of `C[C@H]1CNCCN1S(=O)(=O)c1cccc2cnccc12`, the IC50 was 40000 nM in test [3] and 80 µM in test [4].

On to `CC(C)/C=c1\[nH]c(=O)/c(=C/c2ccccc2)[nH]c1=O`, for which the outcome in test [1] and in test [2] was inactive.
